Blank lines part the entries; values can stand above or below the substance they belong to. Where no end group is shown, it is not given here.
Columns and labels:
[1] = target: CGRP receptor, CLR I41A (HA-CLR I41A with RAMP1) (UniProt Q16602)
[2] = target: CGRP receptor, CLR T37A (HA-CLR T37A with RAMP1) (UniProt Q16602)
[3] = target: CGRP receptor, CLR Q45A (HA-CLR Q45A with RAMP1) (UniProt Q16602)
[4] = target: CGRP receptor, CLR G35A (HA-CLR G35A with RAMP1) (UniProt Q16602)
[5] = target: CGRP receptor, CLR M42A (HA-CLR M42A with RAMP1) (UniProt Q16602)
[6] = target: CGRP receptor, wild type (HA-CLR with RAMP1) (UniProt Q16602)
[7] = target: CGRP receptor, CLR I32A (HA-CLR I32A with RAMP1) (UniProt Q16602)
[8] = target: CGRP receptor, CLR L34A (HA-CLR L34A with RAMP1) (UniProt Q16602)
[9] = target: AM2 receptor, wild type (HA-CLR with RAMP3) (human) (UniProt Q16602)
[10] = target: AM2 receptor, CLR Q45A (HA-CLR Q45A with RAMP3) (human) (UniProt Q16602)
[11] = target: AM2 receptor, CLR T37A (HA-CLR T37A with RAMP3) (human) (UniProt Q16602)
[12] = target: AM2 receptor, CLR I52A (HA-CLR I52A with RAMP3) (human) (UniProt Q16602)
[13] = target: AM2 receptor, CLR Q33A (HA-CLR Q33A with RAMP3) (human) (UniProt Q16602)
[14] = target: AM2 receptor, CLR I32A (HA-CLR I32A with RAMP3) (human) (UniProt Q16602)
[15] = target: AM2 receptor, CLR M42A (HA-CLR M42A with RAMP3) (human) (UniProt Q16602)
[16] = target: AM2 receptor, CLR L34A (HA-CLR L34A with RAMP3) (human) (UniProt Q16602)
[17] = target: AM2 receptor, CLR G35A (HA-CLR G35A with RAMP3) (human) (UniProt Q16602)
[18] = target: AM2 receptor, CLR I41A (HA-CLR I41A with RAMP3) (human) (UniProt Q16602)
[19] = target: AM2 receptor, CLR V36A (HA-CLR V36A with RAMP3) (human) (UniProt Q16602)
[20] = target: AM2 receptor, RAMP3 W84F (HA-CLR with RAMP3 W84F) (human) (UniProt Q16602)
[21] = target: AM2 receptor, wild type (HA-CLR with RAMP3) (human) (UniProt Q16602); remark: listed apart in the source
[22] = target: AM1 receptor, RAMP2 E101A (HA-CLR with FLAG-RAMP2 E101A) (human) (UniProt Q16602)
[23] = target: AM2 receptor, RAMP3 W84A (HA-CLR with RAMP3 W84A) (human) (UniProt Q16602)
[24] = target: AM1 receptor, CLR L34A (HA-CLR L34A with FLAG-RAMP2) (human) (UniProt Q16602)
[25] = target: AM1 receptor, CLR G35A (HA-CLR G35A with FLAG-RAMP2) (human) (UniProt Q16602)
[26] = target: AM1 receptor, CLR I52A (HA-CLR I52A with FLAG-RAMP2) (human) (UniProt Q16602)
[27] = target: AM1 receptor, CLR V36A (HA-CLR V36A with FLAG-RAMP2) (human) (UniProt Q16602)
[28] = target: AM1 receptor, CLR M42A (HA-CLR M42A with FLAG-RAMP2) (human) (UniProt Q16602)
[29] = target: AM1 receptor, CLR Q33A (HA-CLR Q33A with FLAG-RAMP2) (human) (UniProt Q16602)
[30] = target: AM1 receptor, CLR I32A (HA-CLR I32A with FLAG-RAMP2) (human) (UniProt Q16602)
[31] = test system: CLR mutants at the AM2 receptor; experiment: specific binding of [125I]-rAM to CLR mutants at the AM2 receptor; parameters: species or system human; conditions: Cos7, 4°C 1 h
Summary of the method: (§1)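 Cos7 cells transiently cotransfected (PEI, 1 μg DNA/well total) with HA-tagged human CLR mutants plus FLAG-human RAMP2 (AM1) or untagged human RAMP3 (AM2). Cells incubated in DMEM/0.5% BSA with [125I]-rAM ([…], 30 000 cpm/well) at 4°C for 1 h, washed with ice-cold PBS, NaOH-solubilised and gamma-counted. […] Specific binding normalised to the WT mean.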

[32] = test system: CLR mutants at the AM1 receptor; experiment: specific binding of [125I]-rAM to CLR mutants at the AM1 receptor; parameters: species or system human; conditions: Cos7, 4°C 1 h
Summary of the method: as §1

- pEC50, cAMP production in Cos7 cells [1]: 7.23
- pEC50, cAMP production in Cos7 cells [2]: 7.47
- pEC50, cAMP production in Cos7 cells [3]: 7.97
- pEC50, cAMP production in Cos7 cells [4]: 8.04
- pEC50, cAMP production in Cos7 cells [5]: 8.27
- pEC50, cAMP production in Cos7 cells; WT control paired with CLR G35A [6]: 8.4
- pEC50, cAMP production in Cos7 cells; WT control paired with CLR I32A [6]: 8.42
- pEC50, cAMP production in Cos7 cells; WT control paired with CLR I41A [6]: 8.31
- pEC50, cAMP production in Cos7 cells; WT control paired with CLR L34A [6]: 8.51
- pEC50, cAMP production in Cos7 cells; WT control paired with CLR M42A [6]: 8.33
- pEC50, cAMP production in Cos7 cells; WT control paired with CLR Q45A [6]: 8.65
- pEC50, cAMP production in Cos7 cells; WT control paired with CLR T37A [6]: 8.31
- pEC50, cAMP production in Cos7 cells; WT control paired with CLR V36A [6]: 8.42
- pEC50, cAMP production in Cos7 cells [7]: 8.52
- pEC50, cAMP production in Cos7 cells [8]: 8.44
- pEC50, cAMP production in Cos7 cells; WT control paired with CLR G35A [9]: 9.09
- pEC50, cAMP production in Cos7 cells; WT control paired with CLR I32A [9]: 9.83
- pEC50, cAMP production in Cos7 cells; WT control paired with CLR I41A [9]: 9.32
- pEC50, cAMP production in Cos7 cells; WT control paired with CLR I52A [9]: 9.29
- pEC50, cAMP production in Cos7 cells; WT control paired with CLR L34A [9]: 9.42
- pEC50, cAMP production in Cos7 cells; WT control paired with CLR M42A [9]: 8.82
- pEC50, cAMP production in Cos7 cells; WT control paired with CLR Q33A [9]: 8.59
- pEC50, cAMP production in Cos7 cells; WT control paired with CLR Q45A [9]: 8.95
- pEC50, cAMP production in Cos7 cells; WT control paired with CLR T37A [9]: 9.13
- pEC50, cAMP production in Cos7 cells; WT control paired with CLR V36A [9]: 9.09
- pEC50, cAMP production in Cos7 cells [10]: 8.94
- pEC50, cAMP production in Cos7 cells [11]: 7.7
- pEC50, cAMP production in Cos7 cells [12]: 9.12
- pEC50, cAMP production in Cos7 cells [13]: 8.56
- pEC50, cAMP production in Cos7 cells [14]: 9.47
- pEC50, cAMP production in Cos7 cells [15]: 8.61
- pEC50, cAMP production in Cos7 cells [16]: 9.13
- pEC50, cAMP production in Cos7 cells [17]: 8.78
- pEC50, cAMP production in Cos7 cells [18]: 8.47
- pEC50, cAMP production in Cos7 cells [19]: 8.62
- pEC50, cAMP production in Cos7 cells [20]: 9.38
- pEC50, cAMP production in Cos7 cells; WT control paired with RAMP3 W84A [21]: 9.62
- pEC50, cAMP production in Cos7 cells; WT control paired with RAMP3 W84F [21]: 9.63
- pEC50, cAMP production in Cos7 cells [22]: 7.39
- pEC50, cAMP production in Cos7 cells [23]: 9.02
- pEC50, cAMP production in Cos7 cells [24]: 7.64
- pEC50, cAMP production in Cos7 cells [25]: 7.92
- pEC50, cAMP production in Cos7 cells [26]: 8.11
- pEC50, cAMP production in Cos7 cells [27]: 7.89
- pEC50, cAMP production in Cos7 cells [28]: 7.86
- pEC50, cAMP production in Cos7 cells [29]: 7.89
- pEC50, cAMP production in Cos7 cells [30]: 8.24
Substance: Human adrenomedullin 2 (AM2-47) (from UniProt Q7Z4H4 101-148) (peptide)

- specific binding of [125I]-rAM ([31]; CLR M42A and Q45A): retained
- specific binding of [125I]-rAM ([31]; CLR T37A and I41A): abolished
- specific binding of [125I]-rAM ([32]; CLR I52A (printed 152A)): retained binding
- specific binding of [125I]-rAM ([32]; CLR M42A and Q45A): abolished
- specific binding of [125I]-rAM ([32]; CLR T37A and I41A): abolished
Substance: [^125I]-rAM: rat AM (rAM) iodinated using iodobeads, purified by reverse phase HPLC; radioligand (YRQSMNQGSRSTGCRFGTCTMQKLAHQIYQFTDKDKDGMAPRNKISPQGY; ends and bridges not checked; also: 125I label, residue not given here)

Reference: paper PMC3969088 (British Journal of Pharmacology, 2014)
